The test system of one test is Candida albicans. The experiment in a line: Antifungal activity against Candida albicans MTCC 227 at 30 ug/ml after 48 hrs by cup-plate method. Format: functional. The note with it: MTCC 227, 48 h, read-out: DIZ. The gist of the method: (§1)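 Cup-plate diffusion on Sabouraud's dextrose agar, incubated 48 h at 28 °C. Compounds in DMF, which also served as the control, with fluconazole as the reference standard.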

The next test has as its system Aspergillus niger. The experiment in a line: Antifungal activity against Aspergillus niger MTCC 282 at 30 ug/ml after 48 hrs by cup-plate method. The test is classed as functional. The following applies: MTCC 282, 48 h, read-out: DIZ. The gist of the method:
as §1

Test [1] relates to Bacillus subtilis. In words: Antibacterial activity against Bacillus subtilis MTCC 441 at 1 ug/ml after 24 hrs by cup-plate method. The test is classed as functional, organism-based. The gist of the method:
(§2)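 Cup-plate diffusion in nutrient agar, incubated 24 h at 37 °C. Compounds dissolved in DMF and tested at the single concentration given in the line. DMF served as the solvent control and ciprofloxacin as the reference standard. Read-out is the zone of inhibition diameter in mm.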

For test [2], the system named is Bacillus subtilis. The experiment in a line: Antibacterial activity against Bacillus subtilis MTCC 441 at 10 ug/ml after 24 hrs by cup-plate method relative to ciprofloxacin. The test is classed as functional, organism-based.
Test [3] relates to Bacillus subtilis. The experiment in a line: Antibacterial activity against Bacillus subtilis MTCC 441 at 100 ug/ml after 24 hrs by cup-plate method relative to ciprofloxacin. Format: functional, organism-based.
The subject of test [4] is Bacillus subtilis. The experiment in a line: Antibacterial activity against Bacillus subtilis MTCC 441 at 500 ug/ml after 24 hrs by cup-plate method. Format: functional, organism-based. The gist of the method: as §2
The subject of test [5] is Bacillus subtilis. The experiment in a line: Antibacterial activity against Bacillus subtilis MTCC 441 after 24 hrs. The note with it: MTCC 441, 24 h. Format: functional. The gist of the method:
(§3)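 MIC was taken as the lowest concentration giving 100% growth inhibition relative to a drug-free control, after 24 h at 37 °C in nutrient agar. Compounds were dissolved in DMF, and ciprofloxacin was the reference.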

The subject of test [6] is Bacillus subtilis. In words: Antibacterial activity against Bacillus subtilis MTCC 441 at 200 ug/ml after 24 hrs by cup-plate method. Format: functional, organism-based. The method in brief: as §2
For test [7], the system named is Escherichia coli. The experiment in a line: Antibacterial activity against Escherichia coli MTCC 443 at 1 ug/ml after 24 hrs by cup-plate method. Format: functional, organism-based. The gist of the method:
as §2

For test [8], the system named is Escherichia coli. The experiment in a line: Antibacterial activity against Escherichia coli MTCC 443 at 10 ug/ml after 24 hrs by cup-plate method relative to ciprofloxacin. The test is classed as functional, organism-based.
Test [9] deals with Escherichia coli. The experiment in a line: Antibacterial activity against Escherichia coli MTCC 443 at 100 ug/ml after 24 hrs by cup-plate method relative to ciprofloxacin. Format: functional, organism-based.
Test [10] concerns Escherichia coli. The experiment in a line: Antibacterial activity against Escherichia coli MTCC 443 at 200 ug/ml after 24 hrs by cup-plate method. Format: functional, organism-based. The gist of the method:
as §2

Test [11] deals with Escherichia coli. In words: Antibacterial activity against Escherichia coli MTCC 443 at 500 ug/ml after 24 hrs by cup-plate method. Format: functional, organism-based. The method in brief: as §2
The test system of test [12] is Escherichia coli. In words: Antibacterial activity against Escherichia coli MTCC 443 after 24 hrs. Format: functional. The following applies: MTCC 443, 24 h. The gist of the method: as §3
In test [13] the test system is Streptomyces griseus. In words: Antibacterial activity against Streptomyces griseus MTCC 1540 at 1 ug/ml after 24 hrs by cup-plate method. Format: functional, organism-based. The gist of the method: as §2
Test [14] relates to Streptomyces griseus. In words: Antibacterial activity against Streptomyces griseus MTCC 1540 at 10 ug/ml after 24 hrs by cup-plate method relative to ciprofloxacin. The test is classed as functional, organism-based.
Test [15] concerns Streptomyces griseus. The experiment in a line: Antibacterial activity against Streptomyces griseus MTCC 1540 at 100 ug/ml after 24 hrs by cup-plate method. Format: functional, organism-based. The gist of the method: as §2
Test [16] has as its system Streptomyces griseus. The experiment in a line: Antibacterial activity against Streptomyces griseus MTCC 1540 at 200 ug/ml after 24 hrs by cup-plate method. The test is classed as functional, organism-based. The method in brief: as §2
The test system of test [17] is Streptomyces griseus. In words: Antibacterial activity against Streptomyces griseus MTCC 1540 at 500 ug/ml after 24 hrs by cup-plate method. Format: functional, organism-based. The method in brief: as §2
Test [18] relates to Streptomyces griseus. The experiment in a line: Antibacterial activity against Streptomyces griseus MTCC 1540 after 24 hrs. Format: functional. The note with it: MTCC 1540, 24 h. The gist of the method: as §3
Test [19] relates to Bacillus subtilis. The experiment in a line: Antibacterial activity against Bacillus subtilis MTCC 441 at 100 ug/ml after 24 hrs by cup-plate method. The test is classed as functional, organism-based. The gist of the method: as §2
The subject of test [20] is Escherichia coli. The experiment in a line: Antibacterial activity against Escherichia coli MTCC 443 at 100 ug/ml after 24 hrs by cup-plate method. The test is classed as functional, organism-based. The gist of the method:
as §2

Test [21] has as its system Streptomyces griseus. The experiment in a line: Antibacterial activity against Streptomyces griseus MTCC 1540 at 10 ug/ml after 24 hrs by cup-plate method. The test is classed as functional, organism-based. The gist of the method: as §2
Test [22] deals with Bacillus subtilis. In words: Antibacterial activity against Bacillus subtilis MTCC 441 at 10 ug/ml after 24 hrs by cup-plate method. The test is classed as functional, organism-based. The gist of the method: as §2
Test [23] concerns Escherichia coli. In words: Antibacterial activity against Escherichia coli MTCC 443 at 10 ug/ml after 24 hrs by cup-plate method. Format: functional, organism-based. The method in brief: as §2

The structures appear in SMILES notation. Values after ≈ are worked out from the molar mass of the structure shown. Active and inactive are the calls of the source. No cut-off for these calls is given here.

Regarding `OC(Cn1cncn1)(Cn1cncn1)c1ccc(F)cc1F` [FLUCONAZOLE], the zone of inhibition at 30 µg/mL in the test on Candida albicans and in the test on Aspergillus niger was 22 mm throughout.
For `Sc1nnc(CCNc2nc3ccccc3s2)n1/N=C/c1ccccc1Cl`, the outcome in the test with Bacillus subtilis [1], with Bacillus subtilis [3], with Escherichia coli [7], in the test with Streptomyces griseus [13] and with Streptomyces griseus [15] was inactive. The outcome in the test with Bacillus subtilis [2], in the test with Bacillus subtilis [4], in the test on Bacillus subtilis [6], with Escherichia coli [8], with Escherichia coli [9] and with Escherichia coli [10] was Active. Besides, the outcome in the test on Escherichia coli [11], in the test on Streptomyces griseus [14], with Streptomyces griseus [16] and with Streptomyces griseus [17] was Active. In addition, the MIC in the test with Bacillus subtilis [5], with Escherichia coli [12] and in the test on Streptomyces griseus [18] was 200 µg/mL (≈ 482 µM) throughout. Also, the zone of inhibition at 30 µg/mL with Candida albicans turned out to be 22 mm; in the test with Aspergillus niger, 16 mm.
Consider `Oc1ccc(/C=N/n2c(S)nnc2CCNc2nc3ccccc3s2)cc1`, for which the result in the test on Bacillus subtilis [1], in the test with Bacillus subtilis [2], in the test on Escherichia coli [7], in the test with Escherichia coli [8], with Streptomyces griseus [13] and in the test with Streptomyces griseus [14] was inactive. The outcome with Bacillus subtilis [19], in the test with Bacillus subtilis [4], in the test with Bacillus subtilis [6], in the test with Escherichia coli [9], in the test on Escherichia coli [10] and in the test on Escherichia coli [11] was Active. Further, the result with Streptomyces griseus [15], in the test on Streptomyces griseus [16] and with Streptomyces griseus [17] was Active. In addition, the MIC in the test on Bacillus subtilis [5] was found to be 100 µg/mL (≈ 252 µM); against Escherichia coli [12], 200 µg/mL (≈ 504 µM); against Streptomyces griseus [18], 100 µg/mL (≈ 252 µM). Moreover, the zone of inhibition at 30 µg/mL with Candida albicans was determined as 22 mm; in the test on Aspergillus niger, 10 mm.
As to `CN(C)c1ccc(/C=N/n2c(S)nnc2CCNc2nc3ccccc3s2)cc1`, the outcome with Bacillus subtilis [1], in the test with Bacillus subtilis [2], in the test on Escherichia coli [7], in the test on Streptomyces griseus [13] and in the test on Streptomyces griseus [21] was inactive. Besides, the result in the test with Bacillus subtilis [19], in the test with Bacillus subtilis [4], in the test with Bacillus subtilis [6], in the test on Escherichia coli [8], in the test on Escherichia coli [20] and in the test on Escherichia coli [10] was Active. Moreover, the result in the test with Escherichia coli [11], in the test on Streptomyces griseus [15], with Streptomyces griseus [16] and in the test on Streptomyces griseus [17] was Active. The MIC against Bacillus subtilis [5], against Escherichia coli [12] and in the test on Streptomyces griseus [18] was 100 µg/mL (≈ 236 µM) throughout. The values for the zone of inhibition at 30 µg/mL with Candida albicans and in the test with Aspergillus niger were 16 mm and 10 mm, respectively.
For the compound `O=C(O)c1cn(C2CC2)c2cc(N3CCNCC3)c(F)cc2c1=O` [CIPROFLOXACIN], the outcome with Bacillus subtilis [1], in the test on Escherichia coli [7] and in the test on Streptomyces griseus [13] was inactive. For the same compound, the outcome with Bacillus subtilis [22], with Bacillus subtilis [19], with Bacillus subtilis [4], with Bacillus subtilis [6], in the test with Escherichia coli [23] and in the test on Escherichia coli [20] was Active. Moreover, the result in the test on Escherichia coli [10], with Escherichia coli [11], with Streptomyces griseus [21], in the test on Streptomyces griseus [15], with Streptomyces griseus [16] and in the test with Streptomyces griseus [17] was Active. The minimum inhibitory concentration (MIC) against Bacillus subtilis [5] and in the test with Streptomyces griseus [18] was 10 µg/mL (≈ 30.2 µM) in each case.

For the origin of these results see ChEMBL document CHEMBL1177873, “Synthesis and evaluation of some new benzothiazole derivatives as potential antimicrobial agents” (Eur J Med Chem, 2010).
